In ChEMBL document CHEMBL3244365, “Synthesis of potential hypolipidemic agents. Reaction of substituted phenyl 2,3-epoxypropyl ethers with adenine, uracil, and thymine” (J Med Chem, 1978) one finds level, % of control, inhibition and Activity data, which are given here for 15 compounds.

Data set [1] relates to Rattus norvegicus. Briefly: Hypolipidemic activity in Sprague-Dawley rat assessed as decrease in serum cholesterol at 10 mg/kg/day, po after 22 to 24 hrs by Liebermann-Burchard reaction (reference value: 100 +/- 8%). The data set is classed as functional. In short, it runs like this:
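Male Sprague-Dawley rats were kept on rodent chow with water ad libitum. Compounds were suspended and homogenized in 1% CMC-water and given by oral intubation once daily at 11:00 a.m., with doses based on weekly body weights. Tail-vein blood was taken 22-24 h after dosing into nonheparinized microcapillary tubes and centrifuged 3 min. Serum cholesterol (mg %) was measured on duplicate 30-μl non-hemolyzed samples by a modified Liebermann-Burchard reaction.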

Data set [2] relates to Rattus norvegicus. Briefly: Hypolipidemic activity in Sprague-Dawley rat assessed as decrease in serum triglyceride at 10 mg/kg, po qd for 1 week (reference value: 100 +/- 5.3%). The data set is classed as functional. The conditions noted are these: 168 h.
Data set [3] concerns Rattus norvegicus. Briefly: Hypolipidemic activity in Sprague-Dawley rat assessed as decrease in serum triglyceride at 100 mg/kg, po qd for 1 week (reference value: 100 +/- 5.3%). It is filed as functional. The note with it: 168 h.
The subject of data set [4] is Rattus norvegicus. As to the kind of experiment: Hypolipidemic activity in Sprague-Dawley rat assessed as decrease in liver triglyceride at 10 mg/kg, po qd for 1 week (reference value: 100 +/- 8.4%). It is filed as functional. The note with it: 168 h.
Data set [5] deals with Rattus norvegicus. Briefly: Hypolipidemic activity in Sprague-Dawley rat assessed as incorporation of [1,3-14C]glycerol in liver phospholipid at 100 mg/kg, po qd for 1 week (reference value: 100 +/- 8.3%). The note with it: 168 h.
The subject of data set [6] is Rattus norvegicus. As to the kind of experiment: Hypolipidemic activity in Sprague-Dawley rat assessed as decrease in serum triglyceride at 50 mg/kg, po qd for 1 week (reference value: 100 +/- 5.3%). The data set is classed as functional. The conditions noted are these: 168 h.
Data set [7] deals with Rattus norvegicus. Briefly: Hypolipidemic activity in Sprague-Dawley rat assessed as change in liver triglyceride at 50 mg/kg, po qd for 1 week (reference value: 100 +/- 8.4%). The conditions noted are these: 168 h.
Data set [8] is filed under the species Rattus norvegicus. As to the kind of experiment: Inhibition of rat phosphatidate phosphohydrolase in liver microsomes assessed as reduction in enzyme activity at 2 mmol.
In data set [9] the test system is Rattus norvegicus. Briefly: Hypolipidemic activity in Sprague-Dawley rat assessed as inhibition of incorporation of [1,3-14C]glycerol in liver triglyceride at 10 mg/kg, po qd for 1 week (reference value: 100 +/- 8.4%); values are per cent of control. The conditions noted are these: 168 h.
For data set [10], the system named is Rattus norvegicus. As to the kind of experiment: Toxicity in Sprague-Dawley rat assessed as change in body weight at 10 to 100 mg/kg, po. More on the design: dose 10-100 mg/kg, route oral. The data set is classed as organism-based. The note with it: in vivo. Summed up:
(§1)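 Male Sprague-Dawley rats received 10-100 mg/kg orally once daily for 7 days as a 1% CMC-water suspension. Body weight gain, food intake and deaths were monitored.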

In data set [11] the test system is Rattus norvegicus. Briefly: Toxicity in Sprague-Dawley rat assessed as change in food intake at 10 to 100 mg/kg, po. More on the design: dose 10-100 mg/kg, route oral. The conditions noted are these: in vivo. The data set is classed as organism-based. Summed up:
as §1

The test system of data set [12] is Rattus norvegicus. Briefly: Hypolipidemic activity in Sprague-Dawley rat assessed as inhibition of incorporation of [1,3-14C]glycerol in liver triglyceride at 50 mg/kg, po qd for 1 week (reference value: 100 +/- 8.4%); values are per cent of control. The note with it: 168 h.
Another data set relates to Liver microsome. Briefly: Hypolipidemic activity in rat liver microsomes assessed as inhibition of incorporation of [1,3-14C]glycerol 3-phosphate ino neutral lipid at 0.5 to 5 mM. The data set is classed as functional. Summed up: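 Rat liver microsomes were incubated with sn-[1,3-14C]glycerol 3-phosphate in the presence of ATP, palmitate, CoA and Mg2+. Label incorporated into neutral lipid (diglyceride + triglyceride) was measured, and phosphatidic acid accumulation was also followed.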
On the technique in general: Liver microsomes are a subcellular fraction often used to study metabolism.

Data set [13] relates to Rattus norvegicus. As to the kind of experiment: Hypolipidemic activity in Sprague-Dawley rat assessed as inhibition of incorporation of [1,3-14C]glycerol in liver triglyceride at 100 mg/kg, po qd for 1 week (reference value: 100 +/- 8.4%); values are per cent of control. The note with it: 168 h.
The test system of data set [14] is Rattus norvegicus. Briefly: Hypolipidemic activity in Sprague-Dawley rat assessed as incorporation of [1,3-14C]glycerol in liver phospholipid at 10 mg/kg, po qd for 1 week (reference value: 100 +/- 8.3%). The note with it: 168 h.
Data set [15] relates to Rattus norvegicus. Briefly: Hypolipidemic activity in Sprague-Dawley rat assessed as inhibition of incorporation of [1,3-14C]glycerol in liver phospholipid at 50 mg/kg, po qd for 1 week (reference value: 100 +/- 8.3%); values are per cent of control. The conditions noted are these: 168 h.
In data set [16] the test system is Rattus norvegicus. As to the kind of experiment: Hypolipidemic activity in Sprague-Dawley rat assessed as liver triglyceride level at 100 mg/kg, po qd for 1 week (reference value: 100 +/- 8.4%). The note with it: 168 h.

Calls of active or inactive are those of the source. The rule behind the calls is not given here.

For `CC(C)(C)c1ccc(OCC(O)Cn2cnc3c(N)ncnc32)cc1` (stereo unspecified), the level, % of control at 10 mg/kg/day in the data set with Rattus norvegicus [1] was determined as 110%.

With `Cc1ccc(OCC(O)Cn2ccc(=O)[nH]c2=O)cc1` (stereo unspecified), the level, % of control at 10 mg/kg/day in the data set with Rattus norvegicus [1] worked out at 89%.

With `Nc1ncnc2c1ncn2CC(O)COc1ccc(C(=O)c2ccccc2)cc1` (stereo unspecified), the level, % of control at 10 mg/kg/day in the data set with Rattus norvegicus [1] is 118%.

`COc1ccc(OCC(O)Cn2ccc(=O)[nH]c2=O)cc1` (stereo unspecified): in the data set with Rattus norvegicus [1], the level, % of control at 10 mg/kg/day stood at 93%.

Take `Nc1ncnc2c1ncn2CC(O)CSc1ccc(Cl)cc1` (stereo unspecified): the level, % of control at 10 mg/kg/day with Rattus norvegicus [1] worked out at 79%.

By inhibition is commonly meant the share of the control response that was lost under treatment. Consider `Nc1ncnc2c1ncn2CC(O)COc1ccc(Cl)cc1` (stereo unspecified), for which the level, % of control at 10 mg/kg was 73% in the data set with Rattus norvegicus [2], 57.6% in the data set on Rattus norvegicus [4], 36.7% in the data set on Rattus norvegicus [9] and 74.9% in the data set on Rattus norvegicus [14]. Further, the level, % of control at 100 mg/kg in the data set with Rattus norvegicus [3] amounted to 40.3%; with Rattus norvegicus [5], 36.7%; in the data set with Rattus norvegicus [13], 31.8%; in the data set with Rattus norvegicus [16] it was 345%. Moreover, the level, % of control at 50 mg/kg with Rattus norvegicus [6] is 38.5%; in the data set with Rattus norvegicus [7], 252%; in the data set with Rattus norvegicus [12] it was 29%; in the data set on Rattus norvegicus [15], 33.5%. In the data set on Rattus norvegicus [1], the level, % of control at 10 mg/kg/day worked out at 93%. Moreover, in the data set filed under Rattus norvegicus [8], the inhibition amounted to 50%. Besides, the Activity result in the data set on Rattus norvegicus [10] and in the data set with Rattus norvegicus [11] was “Non-toxic” in each case. In addition, the inhibition result with Liver microsome was “Active”.

Regarding `Nc1ncnc2c1ncn2CC(O)COc1ccc(Br)cc1` (stereo unspecified), in the data set on Rattus norvegicus [1], the level, % of control at 10 mg/kg/day turned out to be 96%.

In the case of `COc1ccc(OCC(O)Cn2cnc3c(N)ncnc32)cc1` (stereo unspecified), the level, % of control at 10 mg/kg/day in the data set with Rattus norvegicus [1] is 93%.

With `O=c1ccn(CC(O)COc2ccc(Cl)cc2)c(=O)[nH]1` (stereo unspecified), the level, % of control at 10 mg/kg/day in the data set on Rattus norvegicus [1] is 102%.

As for `Cc1ccc(OCC(O)Cn2cc(C)c(=O)[nH]c2=O)cc1` (stereo unspecified), the level, % of control at 10 mg/kg/day in the data set with Rattus norvegicus [1] came out at 99%.

Take `Nc1ncnc2c1ncn2CC(O)COc1cccc(Cl)c1` (stereo unspecified): the level, % of control at 10 mg/kg/day with Rattus norvegicus [1] was found to be 97%.

As to `CC(=O)c1ccc(OCC(O)Cn2cnc3c(N)ncnc32)cc1` (stereo unspecified), the level, % of control at 10 mg/kg/day in the data set on Rattus norvegicus [1] worked out at 99%.

As for `Nc1ncnc2c1ncn2CC(O)COc1ccc(F)cc1` (stereo unspecified), the level, % of control at 10 mg/kg/day with Rattus norvegicus [1] was found to be 86%.

Turning to `Cc1cn(CC(O)COc2ccc(Cl)cc2)c(=O)[nH]c1=O` (stereo unspecified), the level, % of control at 10 mg/kg/day with Rattus norvegicus [1] came to 96%.

Regarding `Nc1ncnc2c1ncn2CC(O)COc1ccccc1Cl` (stereo unspecified), in the data set with Rattus norvegicus [1], the level, % of control at 10 mg/kg/day was determined as 93%.
